Measured values as given in ChEMBL document CHEMBL5620388, “Quinolone analogues of benzothiazinone: Synthesis, antitubercular structure-activity relationship and ADME profiling” (Eur J Med Chem, 2023).
Values after ≈ are worked out from the molar mass of the structure shown.

Legend:
Format in all cases: functional
[1] = test system: Mycobacterium tuberculosis; test: Antitubercular activity against moxifloxacin-resistant Mycobacterium tuberculosis assessed as reduction in bacterial growth incubated for 14 days; conditions: 336 h, time 14 day
How it was run: (§1)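 Strains were H37Rv, the fluoroquinolone-resistant GyrA G88C mutant, and the dprE1 P116S and C387S mutants. All were cultured in standard Middlebrook 7H9 with ADC supplement.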

[2] = test system: Mycobacterium tuberculosis; test: Antitubercular activity against Mycobacterium tuberculosis harboring DprE1 C387S mutant assessed as reduction in bacterial growth incubated for 14 days; conditions: time 14 day; how it was run: as §1
[3] = test system: Mycobacterium tuberculosis; test: Antitubercular activity against Mycobacterium tuberculosis harboring DprE1 p116S mutant assessed as reduction in bacterial growth incubated for 14 days; conditions: time 14 day; how it was run: as §1

Row | Compound | MIC90 [1] | MIC90 [2] | MIC90 [3]
1 | O=C(NCCc1ccc(Cl)cc1)c1c[nH]c2c([N+](=O)[O-])cc(C(F)(F)F)cc2c1=O | 1.9 µM (≈ 0.836 µg/mL) | 44.8 µM (≈ 19.7 µg/mL) | 17 µM (≈ 7.48 µg/mL)
2 | O=C(NCCc1ccc(F)cc1)c1c[nH]c2c([N+](=O)[O-])cc(C(F)(F)F)cc2c1=O | 1.9 µM (≈ 0.804 µg/mL) | >62 µM | 1 µM (≈ 0.423 µg/mL)
3 | NNC(=O)c1ccncc1 [ISONIAZID] | 3.6 µM (≈ 0.494 µg/mL) | 3.3 µM (≈ 0.453 µg/mL) | 2 µM (≈ 0.274 µg/mL)
4 | O=C(NCCc1ccc(C(F)(F)F)cc1)c1c[nH]c2c([N+](=O)[O-])cc(C(F)(F)F)cc2c1=O | 0.9 µM (≈ 0.426 µg/mL) | 54.2 µM (≈ 25.7 µg/mL) | 0.5 µM (≈ 0.237 µg/mL)
5 | COc1c(N2C[C@@H]3CCCN[C@@H]3C2)c(F)cc2c(=O)c(C(=O)O)cn(C3CC3)c12 [MOXIFLOXACIN] | 6.3 µM (≈ 2.53 µg/mL) | 0.05 µM (≈ 0.0201 µg/mL) | 0.1 µM (≈ 0.0401 µg/mL)
